Assay results collected from several papers.
Each line is one published result; the experiments were not run side by side.
Target: Ephrin type-A receptor 2 (EPHA2, Homo sapiens, UniProt P29317)

SMILES | read-out | action | method | tested at | measurement | value
Cn1cc(-c2cccc(N3CCc4c(sc5c4CC(C)(C)C5)C3=O)c2CO)cc(Nc2ccncn2)c1=O | enzyme activity | inhibitor |  | 1 µM | inhibition | 16%
N#CC1(c2ccccn2)CCN(Cc2cc(C(=O)O)c(=O)n3ccccc23)CC1 | cell-free assay |  | competition with immobilised ligand | 1 µM | remaining binding | 83%
O=c1[nH]c2ccccc2n1C1CCN(Cc2ccc(-c3[nH]c4cc5ncnc5cc4nc3-c3ccccc3)cc2)CC1 | cell-free assay |  |  | 0.5 µM | remaining signal | 103%
COc1cc(Nc2ncc(F)c(Nc3ccc4c(n3)NC(=O)C(C)(C)O4)n2)cc(OC)c1OC | binding |  | competition with immobilised ligand | 10 µM | inhibition | 90%
COc1ncccc1-c1cnn2ccc(N3CCN(C(=O)OC(C)C)CC3)nc12 | binding |  | competition with immobilised ligand | 1 µM | remaining binding | 79%
Nc1ncc(-c2nc(N3CCOCC3)nc(N3CCOCC3)n2)c(C(F)F)n1 | cell-free assay |  | competition with immobilised ligand | 10 µM | remaining binding | 94%
Cn1cc(-c2cc(F)cc(N3CCn4c(cc5c4CCCC5)C3=O)c2CO)cc(Nc2ccc(N3CCN(C4COC4)CC3)cn2)c1=O | enzyme activity | inhibitor |  | 0.1 µM | inhibition | -1%
Cc1nn(C)cc1-c1nc2c(N3CCN(Cc4ccc(Cl)cc4)CC3)c(Cl)cnc2[nH]1 | binding |  | competition with immobilised ligand | 1 µM | remaining binding | 100%
Cn1cncc1[C@@](O)(COc1ccc(C#N)cc1-c1ccc(OC(F)(F)F)cc1)c1ccc(C#N)cc1 | cell-free assay |  | competition with immobilised ligand | 1 µM | remaining binding | 89%
CC(C)(C)c1cc(C=C(C#N)C#N)cc(Br)c1O | enzyme activity | inhibitor |  | 0.5 µM | remaining activity | 105%
